# Measurements reported in ChEMBL document CHEMBL4715736, “Identification of anticancer agents based on the thieno[2,3-b]pyridine and 1H-pyrazole molecular scaffolds” (2016).
# Legend:
# Type in all cases: functional
# Settings in all cases: read-out: Activity
# COLO 205 = assay: Growth inhibition of human COLO 205 cells assessed as cell growth at 10 uM incubated for 48 hrs by sulforhodamine B assay relative to control
# Method in brief: (§1)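 NCI Developmental Therapeutics Program NCI60 panel. Compounds that were active in the 10 µM one-dose screen went on to dose–response testing. Growth at each concentration is expressed relative to untreated control (100%). GI50 (concentration giving 50% of maximal inhibition of proliferation) and TGI (concentration giving total growth inhibition) were derived from the curves.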
# SNB-19 = assay: Growth inhibition of human SNB-19 cells assessed as cell growth at 10 uM incubated for 48 hrs by sulforhodamine B assay relative to control
# Method in brief: (§2)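 Run by the NCI Developmental Therapeutics Program as part of its 60-line human tumour panel. Each compound tested at a single 10 µM dose. Growth expressed as % relative to untreated control cells (100%).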
# U-251 = assay: Growth inhibition of human U-251 cells assessed as cell growth at 10 uM incubated for 48 hrs by sulforhodamine B assay relative to control; method in brief: as §2
# M14 = assay: Growth inhibition of human M14 cells assessed as cell growth at 10 uM incubated for 48 hrs by sulforhodamine B assay relative to control
# Method in brief: (§3)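 Submitted to the NCI Developmental Therapeutics Program for the NCI60 human tumour cell line panel. First screen at a single 10 µM concentration. Read-out is growth relative to untreated control cells set at 100%.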
# SN12C = assay: Growth inhibition of human SN12C cells assessed as cell growth at 10 uM incubated for 48 hrs by sulforhodamine B assay relative to control; method in brief: as §2
# SF-295 = assay: Growth inhibition of human SF-295 cells assessed as cell growth at 10 uM incubated for 48 hrs by sulforhodamine B assay relative to control; method in brief: as §2
# UACC-62 = assay: Growth inhibition of human UACC-62 cells assessed as cell growth at 10 uM incubated for 48 hrs by sulforhodamine B assay relative to control; method in brief: as §2
# CCRF-CEM = assay: Growth inhibition of human CCRF-CEM cells assessed as cell growth at 10 uM incubated for 48 hrs by sulforhodamine B assay relative to control; method in brief: as §1
# NCI-H460 = assay: Growth inhibition of human NCI-H460 cells assessed as cell growth at 10 uM incubated for 48 hrs by sulforhodamine B assay relative to control; method in brief: as §3
# SK-MEL-28 = assay: Growth inhibition of human SK-MEL-28 cells assessed as cell growth at 10 uM incubated for 48 hrs by sulforhodamine B assay relative to control; method in brief: as §2
# RPMI-8226 = assay: Growth inhibition of human RPMI-8226 cells assessed as cell growth at 10 uM incubated for 48 hrs by sulforhodamine B assay relative to control; method in brief: as §2
# MDA-MB-468 = assay: Growth inhibition of human MDA-MB-468 cells assessed as cell growth at 10 uM incubated for 48 hrs by sulforhodamine B assay relative to control; method in brief: as §3
# OVCAR-8 = assay: Growth inhibition of human OVCAR-8 cells assessed as cell growth at 10 uM incubated for 48 hrs by sulforhodamine B assay relative to control; method in brief: as §2
# ACHN = assay: Growth inhibition of human ACHN cells assessed as cell growth at 10 uM incubated for 48 hrs by sulforhodamine B assay relative to control
# Method in brief: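 NCI Developmental Therapeutics Program NCI60 human tumour cell line panel, one-dose primary screen with every compound at 10 µM. Growth is expressed as % of untreated control cells (100%).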
# Malme-3M = assay: Growth inhibition of human Malme-3M cells assessed as cell growth at 10 uM incubated for 48 hrs by sulforhodamine B assay relative to control; method in brief: as §3
# LOX IMVI = assay: Growth inhibition of human LOX IMVI cells assessed as cell growth at 10 uM incubated for 48 hrs by sulforhodamine B assay relative to control; method in brief: as §3
# DU-145 = assay: Growth inhibition of human DU-145 cells assessed as cell growth at 10 uM incubated for 48 hrs by sulforhodamine B assay relative to control; method in brief: as §1
# SF-539 = assay: Growth inhibition of human SF-539 cells assessed as cell growth at 10 uM incubated for 48 hrs by sulforhodamine B assay relative to control; method in brief: as §2
# IGROV-1 = assay: Growth inhibition of human IGROV-1 cells assessed as cell growth at 10 uM incubated for 48 hrs by sulforhodamine B assay relative to control; method in brief: as §3
# UACC-257 = assay: Growth inhibition of human UACC-257 cells assessed as cell growth at 10 uM incubated for 48 hrs by sulforhodamine B assay relative to control; method in brief: as §2
# OVCAR-5 = assay: Growth inhibition of human OVCAR-5 cells assessed as cell growth at 10 uM incubated for 48 hrs by sulforhodamine B assay relative to control; method in brief: as §2
# A549 = assay: Growth inhibition of human A549/ATCC cells assessed as cell growth at 10 uM incubated for 48 hrs by sulforhodamine B assay relative to control; method in brief: as §1
# NCI-H322M = assay: Growth inhibition of human NCI-H322M cells assessed as cell growth at 10 uM incubated for 48 hrs by sulforhodamine B assay relative to control; method in brief: as §3
# MCF7 = assay: Growth inhibition of human MCF7 cells assessed as cell growth at 10 uM incubated for 48 hrs by sulforhodamine B assay relative to control; method in brief: as §3
# NCI-H23 = assay: Growth inhibition of human NCI-H23 cells assessed as cell growth at 10 uM incubated for 48 hrs by sulforhodamine B assay relative to control; method in brief: as §3
# KM12 = assay: Growth inhibition of human KM12 cells assessed as cell growth at 10 uM incubated for 48 hrs by sulforhodamine B assay relative to control; method in brief: as §3
# HOP-92 = assay: Growth inhibition of human HOP-92 cells assessed as cell growth at 10 uM incubated for 48 hrs by sulforhodamine B assay relative to control; method in brief: as §3
# RXF 393 = assay: Growth inhibition of human RXF 393 cells assessed as cell growth at 10 uM incubated for 48 hrs by sulforhodamine B assay relative to control; method in brief: as §2
# T47D = assay: Growth inhibition of human T47D cells assessed as cell growth at 10 uM incubated for 48 hrs by sulforhodamine B assay relative to control; method in brief: as §2
# HCC 2998 = assay: Growth inhibition of human HCC 2998 cells assessed as cell growth at 10 uM incubated for 48 hrs by sulforhodamine B assay relative to control; method in brief: as §1
# OVCAR-4 = assay: Growth inhibition of human OVCAR-4 cells assessed as cell growth at 10 uM incubated for 48 hrs by sulforhodamine B assay relative to control; method in brief: as §2
# HOP-62 = assay: Growth inhibition of human HOP-62 cells assessed as cell growth at 10 uM incubated for 48 hrs by sulforhodamine B assay relative to control; method in brief: as §3
# SK-MEL-5 = assay: Growth inhibition of human SK-MEL-5 cells assessed as cell growth at 10 uM incubated for 48 hrs by sulforhodamine B assay relative to control; method in brief: as §2
# HCT-116 = assay: Growth inhibition of human HCT-116 cells assessed as cell growth at 10 uM incubated for 48 hrs by sulforhodamine B assay relative to control; method in brief: as §3
# OVCAR-3 = assay: Growth inhibition of human OVCAR-3 cells assessed as cell growth at 10 uM incubated for 48 hrs by sulforhodamine B assay relative to control; method in brief: as §2
SMILES,growth at 10 µM (COLO 205),growth at 10 µM (SNB-19),growth at 10 µM (U-251),growth at 10 µM (M14),growth at 10 µM (SN12C),growth at 10 µM (SF-295),growth at 10 µM (UACC-62),growth at 10 µM (CCRF-CEM),growth at 10 µM (NCI-H460),growth at 10 µM (SK-MEL-28),growth at 10 µM (RPMI-8226),growth at 10 µM (MDA-MB-468),growth at 10 µM (OVCAR-8),growth at 10 µM (ACHN),growth at 10 µM (Malme-3M),growth at 10 µM (LOX IMVI),growth at 10 µM (DU-145),growth at 10 µM (SF-539),growth at 10 µM (IGROV-1),growth at 10 µM (UACC-257),also measured
CCOc1ccc(-c2cc(N)n(S(=O)(=O)c3ccc(OC)cc3)n2)cc1,116%,96.3%,101%,120%,85.5%,115%,92.5%,86.8%,98.8%,103%,94.1%,87.4%,96.6%,102%,114%,105%,110%,98.4%,96.6%,86.6%,growth at 10 µM (OVCAR-5): 107%; growth at 10 µM (A549): 92.5%; growth at 10 µM (NCI-H322M): 102%; growth at 10 µM (MCF7): 88.2%; growth at 10 µM (NCI-H23): 115%; growth at 10 µM (KM12): 123%; growth at 10 µM (HOP-92): 82.2%; growth at 10 µM (RXF 393): 95.9%; growth at 10 µM (T47D): 96.4%; growth at 10 µM (HCC 2998): 112%; growth at 10 µM (OVCAR-4): 103%; growth at 10 µM (HOP-62): 122%; growth at 10 µM (SK-MEL-5): 97.5%; growth at 10 µM (HCT-116): 96%
CC(=O)Nc1ccc(S(=O)(=O)n2ccc(-c3ccc4c(c3)CCC(C)(C)O4)n2)cc1,88.8%,73.3%,66%,64.7%,89%,60.2%,62.4%,55.4%,41.4%,93.1%,43.7%,24.9%,69.4%,79.3%,82.5%,64.1%,83.5%,73.8%,68%,46%,growth at 10 µM (OVCAR-3): 74.4%; growth at 10 µM (OVCAR-5): 96.3%; growth at 10 µM (A549): 57.8%; growth at 10 µM (NCI-H322M): 89%; growth at 10 µM (MCF7): 66.2%; growth at 10 µM (NCI-H23): 56.6%; growth at 10 µM (KM12): 67.4%; growth at 10 µM (HOP-92): 69.8%; growth at 10 µM (T47D): 31.1%; growth at 10 µM (HCC 2998): 83.3%; growth at 10 µM (OVCAR-4): 46.2%; growth at 10 µM (HOP-62): 94.4%; growth at 10 µM (SK-MEL-5): 26.3%; growth at 10 µM (HCT-116): 29.9%
Cc1ccc(S(=O)(=O)n2ccc(-c3ccc(OCCCF)cc3)n2)cc1,101%,91.7%,85%,94.7%,80.2%,83.7%,63.9%,75.6%,89.6%,85%,72.8%,44.4%,87.7%,97.4%,101%,92.5%,99.3%,95.2%,92.5%,80%,growth at 10 µM (OVCAR-5): 110%; growth at 10 µM (A549): 78.8%; growth at 10 µM (NCI-H322M): 93.7%; growth at 10 µM (MCF7): 78.3%; growth at 10 µM (NCI-H23): 78.7%; growth at 10 µM (KM12): 95%; growth at 10 µM (HOP-92): 71.8%; growth at 10 µM (RXF 393): 91.8%; growth at 10 µM (T47D): 72.9%; growth at 10 µM (HCC 2998): 93.9%; growth at 10 µM (OVCAR-4): 73.2%; growth at 10 µM (HOP-62): 108%; growth at 10 µM (SK-MEL-5): 73.5%; growth at 10 µM (HCT-116): 86.1%
O=S(=O)(c1ccccc1)n1ccc(-c2ccc3c(c2)CCO3)n1,96.9%,83.4%,73.6%,101%,67.9%,83.3%,73.1%,76.7%,87.3%,86.2%,62.5%,42.4%,84%,78.4%,94%,85.2%,95%,86.7%,75.7%,79.9%,growth at 10 µM (OVCAR-5): 103%; growth at 10 µM (A549): 78.8%; growth at 10 µM (NCI-H322M): 91.4%; growth at 10 µM (MCF7): 83.2%; growth at 10 µM (NCI-H23): 78.4%; growth at 10 µM (KM12): 91.9%; growth at 10 µM (HOP-92): 41.8%; growth at 10 µM (RXF 393): 82.9%; growth at 10 µM (T47D): 68.8%; growth at 10 µM (HCC 2998): 90.8%; growth at 10 µM (OVCAR-4): 70.1%; growth at 10 µM (HOP-62): 98.8%; growth at 10 µM (SK-MEL-5): 70.2%; growth at 10 µM (HCT-116): 89.1%
CC1(C)CCc2cc(-c3ccn(S(=O)(=O)c4ccc(Cl)cc4Cl)n3)ccc2O1,106%,87.2%,87.9%,85.9%,89.6%,94.4%,72.6%,62.4%,95.6%,102%,79%,81.5%,97%,103%,85.1%,104%,96.9%,103%,94.5%,97.1%,growth at 10 µM (OVCAR-3): 101%; growth at 10 µM (OVCAR-5): 97.5%; growth at 10 µM (A549): 83.7%; growth at 10 µM (NCI-H322M): 90.5%; growth at 10 µM (MCF7): 86.6%; growth at 10 µM (NCI-H23): 98.1%; growth at 10 µM (KM12): 92.9%; growth at 10 µM (HOP-92): 57.1%; growth at 10 µM (T47D): 76.6%; growth at 10 µM (HCC 2998): 99.1%; growth at 10 µM (OVCAR-4): 69%; growth at 10 µM (HOP-62): 105%; growth at 10 µM (SK-MEL-5): 97.3%; growth at 10 µM (HCT-116): 73.6%
